A selection: hits, their analogues and other compounds. The true share with any hit is near 2.8%.
PAFAH1B3 inh: blocks human PAF acetylhydrolase 1B catalytic subunit 3. inhibition, % at 3.39 µM. hit rate 0.28% among 340,000. Q15102. recombinant PAFAH1B3, FP-rhodamine probe, fluorescence polarization;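 active = inhibition above the screen-wide average of all tested compounds plus 3 SD, cut at about 25% in these data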;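 also: 0% = enzyme with DMSO only and 100% = wells lacking PAFAH1B3 protein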
PAFAH2 inh: PAFAH2 (human) inhibition; recombinant PAFAH2, FP-rhodamine activity probe, fluorescence polarization; inhibition, % at 3.39 µM; Q99487; hit rate 0.99% among 340,000; AID 492956;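 active = inhibition above the mean over all tested compounds plus 3 SD, cut at about 30% in these data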;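 also: inhibitors block probe labeling of enzyme so polarization drops; 0% = enzyme with DMSO and 100% = wells lacking PAFAH2 protein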
ABHD4 inh: ABHD4 (mouse) inhibition, primary FP screen | Q8VD66 | purified mABHD4, FP-Rh probe fluorescence polarization | inhibition, % at 8.92 µM | hit rate 0.54% among 370,000;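 active = inhibition exceeding the mean over every tested compound plus 3 SD, cut at about 30% in these data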;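 also: 0% = plate median of compound wells and 100% = S159A mutant with DMSO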
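System: mouse ABHD4 enzyme, wild type / Medium: HEPES pH 7.0, NaCl, Pluronic buffer / Reagent: FP-Rh activity-based fluorescent probe / Control set: S159A mutant high control, sample median low control / Detection: fluorescence polarization with parallel and perpendicular emission, 525/598 nm / Schedule: 45 min + 60 min at 25 °C / Compound dosing: 8.92 µM, single dose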
PAFAH1B2 inh: PAFAH1B2 (human) inhibition. P68402. recombinant PAFAH1B2, FP-rhodamine activity probe, fluorescence polarization. inhibition, % at 3.39 µM. hit rate 1.2% among 340,000;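 active = inhibition above the mean of all tested compounds plus 3 SD, cut at about 24% in these data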;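 also: 0% = enzyme with DMSO and 100% = wells lacking PAFAH1B2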
HTRA1 inh: HTRA1 (human) protease inhibition. recombinant HTRA1, FP-rhodamine activity-based probe, fluorescence polarization. inhibition, % at 5.96 µM. hit rate 0.5% among 340,000; in the data active = inhibition above about 36%;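 also: 0% = enzyme with DMSO and 100% = wells lacking enzyme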
pPAFAH FP inh: inhibitors of human plasma PAF acetylhydrolase (pPAFAH) | Q13093 | recombinant pPAFAH, FP-rhodamine probe fluorescence polarization | inhibition, % at 3.39 µM | hit rate 1.5% among 330,000 | AID 463082;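 active = inhibition above the mean inhibition across the screen plus 3 SD, cut at about 25% in these data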;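 also: inhibitors block binding of the rhodamine activity-based probe so polarization drops; 0% = enzyme with DMSO and 100% = wells lacking pPAFAH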
Target sequence (Q13093 whole entry, looked up): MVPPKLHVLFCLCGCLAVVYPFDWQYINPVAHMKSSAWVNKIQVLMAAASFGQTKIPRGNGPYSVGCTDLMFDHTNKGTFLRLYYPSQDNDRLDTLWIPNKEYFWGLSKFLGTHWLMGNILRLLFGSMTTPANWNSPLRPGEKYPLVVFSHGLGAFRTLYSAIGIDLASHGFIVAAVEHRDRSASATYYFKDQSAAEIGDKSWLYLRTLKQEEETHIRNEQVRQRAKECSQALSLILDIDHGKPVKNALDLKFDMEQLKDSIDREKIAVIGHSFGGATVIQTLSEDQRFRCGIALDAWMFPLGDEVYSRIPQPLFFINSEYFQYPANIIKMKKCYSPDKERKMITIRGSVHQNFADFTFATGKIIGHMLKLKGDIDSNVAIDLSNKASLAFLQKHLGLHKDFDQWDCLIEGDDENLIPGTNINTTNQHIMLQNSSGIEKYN
ABHD4 confirm: ABHD4 (mouse) inhibition, FP confirmation | inhibition, % at 8.92 µM | hit rate 55% among 1,800 | shares compounds with ABHD4 inh | purified mABHD4, FP-Rh probe fluorescence polarization;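 active = mean inhibition across replicates above the hit cutoff set in the primary screen, cut at about 30% in these data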;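 also: 0% = wild-type ABHD4 with DMSO and 100% = catalytically dead S159A mutant with DMSO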
The depositor's hits bear a star; nt = not tested or not shown; ! = a repeat was not active.

SMILES	PAFAH1B3 inh	PAFAH2 inh	ABHD4 inh	PAFAH1B2 inh	HTRA1 inh	pPAFAH FP inh	ABHD4 confirm
O=C(NC1CCCCN(Cc2ccc(Cl)cc2)C1=O)c1c(F)cccc1F (stereo unspecified)	nt	nt	-9	nt	nt	nt	nt
COC(=O)[C@H](C(C)C)N(Cc1cn(Cc2ccccc2)nn1)S(=O)(=O)c1ccc(F)cc1Br	nt	nt	-2	nt	nt	nt	nt
CC(C(=O)N(C)C1CCS(=O)(=O)C1)N1C(=O)/C(=C/c2ccco2)SC1=S (stereo unspecified)	-2	-8	13	0	3	22	nt
CSc1nnc(-c2ccco2)c(-c2ccco2)n1	7	21	40*	8	20	31*	46*
CCCCOCCCNC(=O)C[C@H]1C[C@@]2(C(=O)OC)C(=C[C@H](COCc3ccccc3)O[C@@H]2C)N(Cc2ccco2)C1=O	nt	nt	-1	nt	nt	nt	nt
NNc1nc2c(F)cc(F)cc2s1	8	6	45*	2	13	14	9
O=C(CN1C(=O)/C(=C2\SC(=S)N(CCS(=O)(=O)O)C2=O)c2ccccc21)Nc1cccc(Br)c1	2	-7	67*	4	-39	0	83*
N#Cc1ccc(OCC(=O)OCC(=O)c2ccccc2)cc1	12	-5	-5	7	7	20	nt
Cc1cc(/C=C2/C(=O)NN(c3ccccc3)C2=O)c(C)n1-c1ccc(O)cc1	7	13	34*	8	3	0	27
O=C(O)c1cccc(-c2nnn(Cc3ccccc3)n2)c1	6	-7	4	4	4	2	nt
CCC[C@H]1[C@@H](NC(=O)C2CCC2)CC[C@@]23CCCN2C(=O)CCC[C@@H]13	nt	nt	-5	nt	nt	nt	nt
COc1ccc(S(=O)(=O)NNC(=O)C(=O)NNc2ccccn2)cc1	7	1	31*	4	2	4	26
CCCCCCSc1cc(-c2nc3cc(C)ccn3c2NCCCC)ccc1OC	7	1	37*!	2	-4	18	57*
COC(=O)C/C=C/[C@H](C)[C@@H](NC(=O)C(F)(F)F)c1ccccc1Br	nt	nt	5	nt	nt	nt	nt
C/C(=N\Nc1nc2ccccc2s1)c1cccs1	3	9	31*	7	11	8	24
COc1c(F)c(F)c(C(=O)Nc2ccc(N3CCN(C(C)=O)CC3)c(Cl)c2)c(F)c1F	-1	-1	31*	5	-3	2	20
COc1ccccc1CNc1nc(NCCOc2ccccc2)c2sccc2n1	nt	nt	37*	nt	nt	nt	40*
CC(C)=CCC/C(C)=C/C[C@]12C[C@H](C(=O)O)N(C(=O)OC(C)(C)C)[C@@H]1N(C(=O)OC(C)(C)C)c1ccccc12	nt	nt	51*	nt	nt	nt	40*
COc1cc(CNc2ccc3[nH]c(=O)[nH]c3c2)ccc1OCc1ccccc1	7	-3	30*	4	7	5	16
O=C1NN(c2ccccc2)C(=O)/C1=C\c1ccc(-c2cc([N+](=O)[O-])ccc2O)o1	33*	30*	34*	13	15	nt	44*
C[C@@H]1CCCN1c1ccc2c(c1)O[C@H]1CCN(C1)S2(=O)=O	nt	nt	5	nt	nt	nt	nt
COC(=O)c1c(C)oc2c1cc(NS(=O)(=O)c1ccc(C(=O)O)cc1)c1ccccc12	1	7	34*	-2	-20	24	21
O=C(Nc1ccc(Oc2ccc(NC(=O)C3CCCO3)cc2)cc1)C1CCCO1 (stereo unspecified)	3	14	5	1	-1	1	nt
COc1ccc(NC(=O)c2ccccc2NC(=O)NC2CCCCC2)cc1	-2	-2	47*	-1	-8	0	-7
CCN(CC)C(=O)CC[C@@H]1CC[C@]2(CCCN(S(C)(=O)=O)C2)O1	nt	nt	1	nt	nt	nt	nt
SMILES	PAFAH1B3 inh	PAFAH2 inh	ABHD4 inh	PAFAH1B2 inh	HTRA1 inh	pPAFAH FP inh	ABHD4 confirm
C#CCNC(=O)C[C@H]1C[C@@]2(C(=O)OC)C(=C[C@H](C(C)C)O[C@@H]2C2CC2)N(Cc2cccc3ccccc23)C1=O	nt	nt	-17	nt	nt	nt	nt
O=C1CC(Nc2ccc(N3CCOCC3)cc2)C(=O)N1c1ccccc1 (stereo unspecified)	-6	-1	nt	5	14	17	nt
Cc1ccc(-n2nc(C)c3c2OC(N)=C(C#N)C3c2ccc(F)cc2)cc1 (stereo unspecified)	3	4	37*	2	24	10	10
O=C(Nc1ccccc1)C(Cc1ccccc1)NC(=O)C12CC3CC(CC(C3)C1)C2 (stereo unspecified)	-2	7	3	6	-2	-2	nt
C=CCNC(=S)Nc1ccc2nsnc2c1	7	7	12	6	2	3	nt
Cc1ccccc1CC(=O)N1CCC(n2nnc3ncccc32)CC1	nt	nt	0	nt	nt	nt	nt
CC(C)CCNC(=O)c1ccc2c(SCC(=O)O)c3c(nc2c1)CCC3	3	-1	46*	4	-10	4	9
CCN(c1ccccc1)S(=O)(=O)c1cc(C(=O)OC2CCOC2=O)ccc1C (stereo unspecified)	6	12	31*	8	3	3	23
Cc1cc(N2CCN(C(=O)Oc3ccc(-c4ccccc4)cn3)CC2)c2ccccc2n1	nt	nt	12	nt	nt	nt	nt
CCN(CC)S(=O)(=O)c1cccc(NC(=O)COC(=O)c2cncc(Br)c2)c1	4	-2	0	0	-15	8	nt
COc1ccccc1N(C)c1cc2c(c3c1ccn3C)C1CCC2C1 (stereo unspecified)	nt	nt	33*	nt	nt	nt	12
NS(=O)(=O)c1ccc(-c2ccc(/C=C3\SC(=S)N(C4CCS(=O)(=O)C4)C3=O)o2)cc1 (stereo unspecified)	5	5	30*	5	5	25*	-7
COc1ccc(S[C@]2(C(=O)N3CCOCC3)CC(=O)N(P(=O)(OC)OC)[C@@H]2c2ccc(OC)cc2)cc1	nt	nt	3	nt	nt	nt	nt
Cc1ccccc1CN1CCCCC(NC(=O)c2ccc(Br)cc2)C1=O (stereo unspecified)	nt	nt	-4	nt	nt	nt	nt
Cc1cc2cc(CNC(=O)c3ccc(S(=O)(=O)N4CCCCC4)cc3)ccc2n1C	-2	-8	87*	-4	-6	31*	-11

Source: PubChem (The Scripps Research Institute Molecular Screening Center)
